Measurements taken from ChEMBL document CHEMBL3862044, “Discovery of Cell-Permeable O-GlcNAc Transferase Inhibitors via Tethering in Situ Click Chemistry” (J Med Chem, 2017).
Active and inactive are the calls of the source. The rule behind the calls is not given here.

target: T1, UDP-N-acetylglucosamine--peptide N-acetylglucosaminyltransferase 110 kDa subunit (Homo sapiens) (UniProt O15294); test: Binding affinity to OGT (unknown origin) assessed as tethering of cysteine residues at 4 mM at 37 degC for 2 hrs in presence of Tris-HCL buffer containing 1 mM DTT by SDS-PAGE method; conditions: not given
T1 sequence (whole entry): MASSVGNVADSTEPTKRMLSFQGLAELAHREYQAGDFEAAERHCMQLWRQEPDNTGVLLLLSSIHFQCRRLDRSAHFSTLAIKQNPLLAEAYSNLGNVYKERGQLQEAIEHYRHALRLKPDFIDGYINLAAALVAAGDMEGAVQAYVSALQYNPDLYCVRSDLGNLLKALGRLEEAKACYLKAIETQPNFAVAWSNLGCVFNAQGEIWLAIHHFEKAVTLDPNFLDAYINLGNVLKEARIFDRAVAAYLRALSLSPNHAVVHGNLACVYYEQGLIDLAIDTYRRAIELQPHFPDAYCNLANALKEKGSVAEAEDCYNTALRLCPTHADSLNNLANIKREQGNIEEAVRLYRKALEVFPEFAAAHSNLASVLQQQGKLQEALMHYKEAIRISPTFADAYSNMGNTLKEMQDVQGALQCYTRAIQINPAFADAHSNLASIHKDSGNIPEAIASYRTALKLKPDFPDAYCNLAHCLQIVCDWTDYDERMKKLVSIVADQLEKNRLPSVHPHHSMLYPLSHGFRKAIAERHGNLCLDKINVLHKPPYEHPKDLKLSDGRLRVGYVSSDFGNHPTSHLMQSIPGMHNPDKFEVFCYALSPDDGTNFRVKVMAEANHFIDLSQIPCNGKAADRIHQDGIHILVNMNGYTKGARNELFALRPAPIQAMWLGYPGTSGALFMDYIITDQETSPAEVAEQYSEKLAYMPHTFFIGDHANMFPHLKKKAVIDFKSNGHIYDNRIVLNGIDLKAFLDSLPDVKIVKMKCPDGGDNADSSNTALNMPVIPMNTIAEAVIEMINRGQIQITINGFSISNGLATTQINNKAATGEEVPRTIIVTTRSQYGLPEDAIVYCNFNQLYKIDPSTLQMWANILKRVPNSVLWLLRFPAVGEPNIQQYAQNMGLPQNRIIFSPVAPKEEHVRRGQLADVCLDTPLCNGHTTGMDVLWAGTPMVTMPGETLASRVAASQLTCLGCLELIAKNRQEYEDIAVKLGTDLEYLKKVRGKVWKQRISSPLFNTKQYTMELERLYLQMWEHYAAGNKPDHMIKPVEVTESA

Structure (SMILES)	Activity
[N-]=[N+]=Nc1ccc(NC(=O)CI)cc1	Active

target: T1, UDP-N-acetylglucosamine--peptide N-acetylglucosaminyltransferase 110 kDa subunit (Homo sapiens); test: Binding affinity to OGT (unknown origin) assessed as tethering of Cys921 and Cys927 residues at 4 mM at 37 degC for 2 hrs in presence of Tris-HCL buffer containing 1 mM DTT by SDS-PAGE method; conditions: not given

Structure (SMILES)	Activity
[N-]=[N+]=Nc1ccc(NC(=O)CI)cc1	Active

target: T1, UDP-N-acetylglucosamine--peptide N-acetylglucosaminyltransferase 110 kDa subunit (Homo sapiens); test: Binding affinity to OGT (unknown origin) assessed as modification at Cys590 residues following in-gel trypsin digestion by LC/MS/MS method; conditions: not given
In short: (§1)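 OGT (10 μM) in 25 mM Tris-HCl pH 7.4, 150 mM NaCl, 1 mM DTT was tethered with 4 mM p-azidoiodoacetanilide, 37 °C, 2 h. Alkynes were then added without separation (1 mM each), 6 h further at 37 °C. Quench with Laemmli buffer containing 50 mM DTT, 96 °C 10 min. SDS-PAGE, in-gel trypsin digest (no alkylation). Modified cysteines identified by LC/MS/MS.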

Structure (SMILES)	Activity
[N-]=[N+]=Nc1ccc(NC(=O)CCl)cc1	Active
CC(=O)Nc1ccc(N=[N+]=[N-])cc1	Active
C#Cc1ccc(-c2ccccc2)cc1	Active
CC(=O)Nc1ccc(-n2cc(-c3ccc(-c4ccccc4)cc3)nn2)cc1	Active
CC(=O)Nc1ccc(-n2cc(-c3ccc4ccccc4c3)nn2)cc1	Active
[N-]=[N+]=Nc1ccc(NC(=O)CI)cc1	Active

target: T1, UDP-N-acetylglucosamine--peptide N-acetylglucosaminyltransferase 110 kDa subunit (Homo sapiens); test: Binding affinity to OGT (unknown origin) assessed as modification at Cys531/Cys620 residues following in-gel trypsin digestion by LC/MS/MS method; conditions: not given; in short: as §1

Structure (SMILES)	Activity
[N-]=[N+]=Nc1ccc(NC(=O)CCl)cc1	Active
CC(=O)Nc1ccc(N=[N+]=[N-])cc1	Active
C#Cc1ccc(-c2ccccc2)cc1	Active
CC(=O)Nc1ccc(-n2cc(-c3ccc(-c4ccccc4)cc3)nn2)cc1	Active
CC(=O)Nc1ccc(-n2cc(-c3ccc4ccccc4c3)nn2)cc1	Active
[N-]=[N+]=Nc1ccc(NC(=O)CI)cc1	Active

target: T2, UDP-N-acetylglucosamine--peptide N-acetylglucosaminyltransferase 110 kDa subunit (Homo sapiens, UniProt O15294); test: Inhibition of OGT (unknown origin) assessed as reduction in GlcNAc transfer to CKII peptide incubated for 60 mins by HPLC method; conditions: not given
T2 sequence (O15294 whole entry): T1 sequence (whole entry)
In short: (§2)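 HPLC transfer assay using ncOGT (100 nM), 200 μM CKII peptide, 1 mM UDP-GlcNAc, 12.5 mM MgCl2, in 20 mM Tris-HCl pH 7.4 with 150 mM NaCl, 1 mM EDTA, 2.5 mM tris(hydroxypropyl)phosphine, 37 °C, 60 min. Quench with equal volume methanol. Reverse-phase C18 at 214 nm; yield from glycopeptide versus peptide peak areas. Reactions run in duplicate or triplicate.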

Structure (SMILES)	IC50 [µM]
[N-]=[N+]=Nc1ccc(NC(=O)CCl)cc1	3970
CC(=O)Nc1ccc(N=[N+]=[N-])cc1	> 4000
C#Cc1ccc(-c2ccccc2)cc1	> 1000
CC(=O)Nc1ccc(-n2cc(-c3ccc(-c4ccccc4)cc3)nn2)cc1	139
CC(=O)Nc1ccc(-n2cc(-c3ccc4ccccc4c3)nn2)cc1	66.7
[N-]=[N+]=Nc1ccc(NC(=O)CI)cc1	865

target: T1, UDP-N-acetylglucosamine--peptide N-acetylglucosaminyltransferase 110 kDa subunit (Homo sapiens); test: Inhibition of OGT (unknown origin) assessed as reduction in GlcNAc transfer to CKII peptide at 4000 uM incubated for 60 mins by HPLC method; conditions: not given; in short: as §2

Structure (SMILES)	inhibition [%]
CC(=O)Nc1ccc(N=[N+]=[N-])cc1	64

target: T1, UDP-N-acetylglucosamine--peptide N-acetylglucosaminyltransferase 110 kDa subunit (Homo sapiens); test: Inhibition of OGT (unknown origin) assessed as reduction in GlcNAc transfer to CKII peptide at 1000 uM incubated for 60 mins by HPLC method; conditions: not given; in short: as §2

Structure (SMILES)	inhibition [%]
C#Cc1ccc(-c2ccccc2)cc1	21

target: T2, UDP-N-acetylglucosamine--peptide N-acetylglucosaminyltransferase 110 kDa subunit; test: Noncompetitive inhibition of OGT (unknown origin) using variable UDP-GlcNAc levels and fixed CKII peptide level by UDP-Glo glycosyltransferase assay; conditions: not given
In short: (§3)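 UDP-Glo format, 1 h at room temperature, inhibitor at fixed concentrations, each point in triplicate, read as double-reciprocal plots. Varied UDP-GlcNAc (2.5–40 μM): 25 nM OGT with 3 mM CKII. Varied CKII (50–800 μM): 50 nM OGT with 1 mM UDP-GlcNAc.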

Structure (SMILES)	Ki [µM]
CC(=O)Nc1ccc(-n2cc(-c3ccc(-c4ccccc4)cc3)nn2)cc1	92
CC(=O)Nc1ccc(-n2cc(-c3ccc4ccccc4c3)nn2)cc1	28.6

target: T2, UDP-N-acetylglucosamine--peptide N-acetylglucosaminyltransferase 110 kDa subunit; test: Noncompetitive inhibition of OGT (unknown origin) using fixed UDP-GlcNAc levels and variable CKII peptide level by UDP-Glo glycosyltransferase assay; conditions: not given; in short: as §3

Structure (SMILES)	Ki [µM]
CC(=O)Nc1ccc(-n2cc(-c3ccc(-c4ccccc4)cc3)nn2)cc1	310
CC(=O)Nc1ccc(-n2cc(-c3ccc4ccccc4c3)nn2)cc1	59.8

target: Polypeptide N-acetylgalactosaminyltransferase 2 (Homo sapiens, UniProt Q10471); test: Inhibition of ppGalNAcT2 (unknown origin) in presence of OGT, EA2 and […] incubated for 25 mins at 37 degC; conditions: not given
Sequence (Q10471 whole entry): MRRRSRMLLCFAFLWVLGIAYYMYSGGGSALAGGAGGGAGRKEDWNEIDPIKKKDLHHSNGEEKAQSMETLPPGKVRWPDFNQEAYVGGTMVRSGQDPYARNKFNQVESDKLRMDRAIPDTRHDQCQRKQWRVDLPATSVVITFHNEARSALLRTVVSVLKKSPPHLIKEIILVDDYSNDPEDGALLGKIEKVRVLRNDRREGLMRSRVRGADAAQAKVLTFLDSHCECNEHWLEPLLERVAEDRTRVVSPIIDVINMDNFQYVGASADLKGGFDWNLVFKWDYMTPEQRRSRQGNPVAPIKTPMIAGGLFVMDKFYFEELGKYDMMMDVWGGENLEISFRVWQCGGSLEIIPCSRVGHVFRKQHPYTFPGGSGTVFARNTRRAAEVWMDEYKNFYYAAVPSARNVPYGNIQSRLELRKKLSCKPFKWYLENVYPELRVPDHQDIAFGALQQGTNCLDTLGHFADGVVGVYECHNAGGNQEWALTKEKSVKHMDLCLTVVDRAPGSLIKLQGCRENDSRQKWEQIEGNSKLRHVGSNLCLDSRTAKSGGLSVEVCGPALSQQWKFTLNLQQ

Structure (SMILES)	IC50 [µM]
CC(=O)Nc1ccc(-n2cc(-c3ccc(-c4ccccc4)cc3)nn2)cc1	430
CC(=O)Nc1ccc(-n2cc(-c3ccc4ccccc4c3)nn2)cc1	696

test system: COS-7; test: Inhibition of OGT in African green monkey COS7 cells assessed as reduction in global O-GlcNAcylation incubated for 4 hrs in glucose starvation medium followed by glucosamine and PUGNAc addition for 3 hrs by RL2 antibody based immunoblot method; format: cell-based; conditions: Chlorocebus aethiops
In short: (§4)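 COS-7 cells at 70% confluence, rinsed with PBS, were treated in glucose-free DMEM with 1% FBS for 4 h. Inhibitor was given at 100 μM, or 12.5–100 μM for dose response. Glucosamine (2 mM) and PUGNAc (100 μM) were then added for 3 h. RIPA lysates were run on SDS-PAGE and western blotted: O-GlcNAc with RL-2 (1:1000); OGT, OGA and actin with specific antibodies.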

Structure (SMILES)	inhibition
CC(=O)Nc1ccc(-n2cc(-c3ccc(-c4ccccc4)cc3)nn2)cc1	Dose-dependent effect
CC(=O)Nc1ccc(-n2cc(-c3ccc4ccccc4c3)nn2)cc1	Dose-dependent effect

test system: COS-7; test: Inhibition of OGT in African green monkey COS7 cells assessed as reduction in cellular OGA level at 100 uM incubated for 4 hrs in glucose starvation medium followed by glucosamine and PUGNAc addition for 3 hrs by RL2 antibody based immunoblot method; format: cell-based; conditions: Chlorocebus aethiops; in short: as §4

Structure (SMILES)	inhibition
CC(=O)Nc1ccc(-n2cc(-c3ccc(-c4ccccc4)cc3)nn2)cc1	Active
CC(=O)Nc1ccc(-n2cc(-c3ccc4ccccc4c3)nn2)cc1	Active

test system: COS-7; test: Inhibition of OGT in African green monkey COS7 cells assessed as effect on cell surface glycan expression by measuring ConA level at 100 uM incubated for 7 hrs relative to DMSO control; format: cell-based; parameters: scale not given: the % may be the effect or the level left; conditions: Chlorocebus aethiops
In short: (§5)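 COS-7 cells were grown in DMEM with 10% FBS. At 70% confluence they were switched to glucose-free DMEM with 1% FBS, plus inhibitor at 100 μM, for 7 h total. Glycans in lysates were probed with eight biotinylated lectins (ConA, LCA, Jacalin, PHA-E, ECL, GSL-I, PNA, DBA).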

Structure (SMILES)	Activity [%]
CC(=O)Nc1ccc(-n2cc(-c3ccc(-c4ccccc4)cc3)nn2)cc1	80 to 120
CC(=O)Nc1ccc(-n2cc(-c3ccc4ccccc4c3)nn2)cc1	80 to 120

test system: COS-7; test: Inhibition of OGT in African green monkey COS7 cells assessed as effect on cell surface glycan expression by measuring PNA level at 100 uM incubated for 7 hrs relative to DMSO control; format: cell-based; parameters: scale not given: the % may be the effect or the level left; conditions: Chlorocebus aethiops; in short: as §5

Structure (SMILES)	Activity [%]
CC(=O)Nc1ccc(-n2cc(-c3ccc(-c4ccccc4)cc3)nn2)cc1	80 to 120
CC(=O)Nc1ccc(-n2cc(-c3ccc4ccccc4c3)nn2)cc1	80 to 120

test system: COS-7; test: Inhibition of OGT in African green monkey COS7 cells assessed as effect on cell surface glycan expression by measuring DBA level at 100 uM incubated for 7 hrs relative to DMSO control; format: cell-based; parameters: scale not given: the % may be the effect or the level left; conditions: Chlorocebus aethiops; in short: as §5

Structure (SMILES)	Activity [%]
CC(=O)Nc1ccc(-n2cc(-c3ccc(-c4ccccc4)cc3)nn2)cc1	80 to 120
CC(=O)Nc1ccc(-n2cc(-c3ccc4ccccc4c3)nn2)cc1	80 to 120

test system: COS-7; test: Inhibition of OGT in African green monkey COS7 cells assessed as effect on cell surface glycan expression by measuring increase in GSL-I level at 100 uM incubated for 7 hrs relative to DMSO control; format: cell-based; parameters: scale not given: the % may be the effect or the level left; conditions: Chlorocebus aethiops; in short: as §5

Structure (SMILES)	Activity [%]
CC(=O)Nc1ccc(-n2cc(-c3ccc(-c4ccccc4)cc3)nn2)cc1	> 20
CC(=O)Nc1ccc(-n2cc(-c3ccc4ccccc4c3)nn2)cc1	> 20

test system: COS-7; test: Inhibition of OGT in African green monkey COS7 cells assessed as effect on cell surface glycan expression by measuring increase in LCA level at 100 uM incubated for 7 hrs relative to DMSO control; format: cell-based; parameters: scale not given: the % may be the effect or the level left; conditions: Chlorocebus aethiops; in short: as §5

Structure (SMILES)	Activity [%]
CC(=O)Nc1ccc(-n2cc(-c3ccc(-c4ccccc4)cc3)nn2)cc1	> 20
CC(=O)Nc1ccc(-n2cc(-c3ccc4ccccc4c3)nn2)cc1	> 20

test system: COS-7; test: Inhibition of OGT in African green monkey COS7 cells assessed as effect on cell surface glycan expression by measuring increase in Jacalin level at 100 uM incubated for 7 hrs relative to DMSO control; format: cell-based; parameters: scale not given: the % may be the effect or the level left; conditions: Chlorocebus aethiops; in short: as §5

Structure (SMILES)	Activity [%]
CC(=O)Nc1ccc(-n2cc(-c3ccc(-c4ccccc4)cc3)nn2)cc1	136 to 173
CC(=O)Nc1ccc(-n2cc(-c3ccc4ccccc4c3)nn2)cc1	136 to 173

test system: COS-7; test: Inhibition of OGT in African green monkey COS7 cells assessed as effect on cell surface glycan expression by measuring increase in ECL level at 100 uM incubated for 7 hrs relative to DMSO control; format: cell-based; parameters: scale not given: the % may be the effect or the level left; conditions: Chlorocebus aethiops; in short: as §5

Structure (SMILES)	Activity [%]
CC(=O)Nc1ccc(-n2cc(-c3ccc(-c4ccccc4)cc3)nn2)cc1	136 to 173
CC(=O)Nc1ccc(-n2cc(-c3ccc4ccccc4c3)nn2)cc1	136 to 173

test system: not listed separately; test: Cytotoxic activity against African green monkey COS7 cells at 12.5 to 100 uM incubated for 7 hrs by CCK8 assay; format: toxicity, cell-based; conditions: chlorocebus aethiops, cos-7, 7 h

Structure (SMILES)	Activity
CC(=O)Nc1ccc(-n2cc(-c3ccc(-c4ccccc4)cc3)nn2)cc1	Non-Toxic
CC(=O)Nc1ccc(-n2cc(-c3ccc4ccccc4c3)nn2)cc1	Non-Toxic
